The compounds below were run on OCI-AML2 (assay: Cytotoxicity against human OCI-AML2 cells assessed as cell viability after 72 hrs by MTS assay). Settings: OCI-AML2, 72 h.
Assay type: functional, cell-based
Summary of the method: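 Cells were seeded at 1-3 x 10^4 per well into wells already holding compound or vehicle, in triplicate. Incubation was 72 h at 37 °C in 5% CO2. Viability was read by MTS colorimetry relative to DMSO control, and EC50 was fitted to a standard dose-response curve where applicable.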

| SMILES | IC50 |
| --- | --- |
| CN(CC(=O)N(Cc1ccc(C2CCCCC2)cc1)c1ccc(C(=O)O)c(O)c1)S(=O)(=O)c1c(F)c(F)c(F)c(F)c1F | 10 µM |

What follows are compounds tested against Signal transducer and activator of transcription 3 (Homo sapiens, UniProt P40763) (assay: Competitive binding affinity to Stat3 SH2 domain (unknown origin) using 5-FAM-GpYLPQTV-NH2 as probe assessed as phosphopetide complex formation after 30 mins by fluorescence polarization assay). Settings: not given.
Chain of Signal transducer and activator of transcription 3 (P40763 whole entry, the tested form may be a part): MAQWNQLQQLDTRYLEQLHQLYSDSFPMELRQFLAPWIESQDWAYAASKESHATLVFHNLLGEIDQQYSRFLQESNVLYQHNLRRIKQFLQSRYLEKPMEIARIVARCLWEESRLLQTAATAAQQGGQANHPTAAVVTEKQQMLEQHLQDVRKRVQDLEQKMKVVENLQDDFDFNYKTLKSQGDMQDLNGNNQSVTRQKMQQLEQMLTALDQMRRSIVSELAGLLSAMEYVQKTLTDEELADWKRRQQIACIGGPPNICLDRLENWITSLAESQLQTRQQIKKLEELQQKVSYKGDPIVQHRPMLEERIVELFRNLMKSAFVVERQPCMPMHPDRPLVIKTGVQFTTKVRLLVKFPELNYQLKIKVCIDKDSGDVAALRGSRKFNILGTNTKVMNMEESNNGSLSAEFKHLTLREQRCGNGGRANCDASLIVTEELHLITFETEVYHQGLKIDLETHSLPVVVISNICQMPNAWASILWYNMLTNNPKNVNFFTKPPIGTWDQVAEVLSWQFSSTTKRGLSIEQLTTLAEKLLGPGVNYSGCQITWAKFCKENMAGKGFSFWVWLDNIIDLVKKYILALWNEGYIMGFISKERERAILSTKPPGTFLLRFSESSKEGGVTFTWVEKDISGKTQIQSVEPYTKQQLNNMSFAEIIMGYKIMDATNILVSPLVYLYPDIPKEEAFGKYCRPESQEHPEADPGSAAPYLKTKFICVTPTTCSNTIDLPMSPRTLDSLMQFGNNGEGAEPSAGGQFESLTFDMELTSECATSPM
Summary of the method: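 Fluorescence polarization. Recombinant STAT protein was incubated with the 5-FAM-GpYLPQTV-NH2 peptide probe and inhibitor for 30 min. Polarized fluorescence was plotted against inhibitor concentration, and IC50 was obtained by fitting a dose-response curve.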

| SMILES | IC50 |
| --- | --- |
| Cc1ccc(S(=O)(=O)N(CC(=O)N(Cc2ccc(C3CCCCC3)cc2)c2ccc(C(=O)O)c(O)c2)Cc2ccc3ccccc3c2)cc1 | 5 µM |
| Cc1ccc(S(=O)(=O)N(CC(=O)N(Cc2ccc(C3CCCCC3)cc2)c2ccc(C(=O)O)c(O)c2)Cc2ccc(F)cc2)cc1 | 7.6 µM |
| Cc1ccc(S(=O)(=O)N(CC(=O)N(Cc2ccc(C3CCCCC3)cc2)c2ccc(C(=O)O)c(O)c2)Cc2cccnc2)cc1 | > 50 µM |
| O=C(O)c1ccc(N(Cc2ccc(C3CCCCC3)cc2)C(=O)CN(Cc2ccc(OC(F)(F)F)cc2)S(=O)(=O)c2c(F)c(F)c(F)c(F)c2F)cc1O | 21.6 µM |
| O=C(O)c1ccc(N(Cc2ccc(C3CCCCC3)cc2)C(=O)CN(Cc2c(F)c(F)cc(F)c2F)S(=O)(=O)c2c(F)c(F)c(F)c(F)c2F)cc1O | 16.6 µM |
| Cc1ccc(S(=O)(=O)N(CC(=O)N(Cc2ccc(C3CCCCC3)cc2)c2ccc(C(=O)O)c(O)c2)Cc2ccc(N)cc2)cc1 | 20.8 µM |
| N#Cc1ccccc1CN(CC(=O)N(Cc1ccc(C2CCCCC2)cc1)c1ccc(C(=O)O)c(O)c1)S(=O)(=O)c1c(F)c(F)c(F)c(F)c1F | 11.4 µM |
| Cc1ccc(S(=O)(=O)N(CC(=O)N(Cc2ccc(C3CCCCC3)cc2)c2ccc(C(=O)O)c(O)c2)Cc2ccccc2N)cc1 | 24 µM |
| O=C(O)c1ccc(N(Cc2ccc(C3CCCCC3)cc2)C(=O)CNS(=O)(=O)c2c(F)c(F)c(F)c(F)c2F)cc1O | 32.4 µM |
| O=C(O)c1ccc(N(Cc2ccc(C3CCCCC3)cc2)C(=O)CN(Cc2ccc3ccccc3c2)S(=O)(=O)c2c(F)c(F)c(F)c(F)c2F)cc1O | 21.8 µM |
| COC(=O)c1cccc(CN(CC(=O)N(Cc2ccc(C3CCCCC3)cc2)c2ccc(C(=O)O)c(O)c2)S(=O)(=O)c2c(F)c(F)c(F)c(F)c2F)c1 | 30.8 µM |
| Cc1ccc(S(=O)(=O)N(CC(=O)N(Cc2ccc(C3CCCCC3)cc2)c2ccc(C(=O)O)c(O)c2)Cc2ccccc2C#N)cc1 | 22.6 µM |
| CC(C)(C)OC(=O)N(CC(=O)N(Cc1ccc(C2CCCCC2)cc1)c1ccc(C(=O)O)c(O)c1)S(=O)(=O)c1c(F)c(F)c(F)c(F)c1F | 27.4 µM |
| Cc1ccc(S(=O)(=O)N(CC(=O)N(Cc2ccc(C3CCCCC3)cc2)c2ccc(C(=O)O)c(O)c2)Cc2cccc(F)c2)cc1 | 9 µM |
| Cc1ccc(S(=O)(=O)N(CC(=O)N(Cc2ccc(C3CCCCC3)cc2)c2ccc(C(=O)O)c(O)c2)CC(C)C)cc1 | 17 µM |
| CCCN(CC(=O)N(Cc1ccc(C2CCCCC2)cc1)c1ccc(C(=O)O)c(O)c1)S(=O)(=O)c1c(F)c(F)c(F)c(F)c1F | 20.6 µM |
| Cc1ccc(S(=O)(=O)N(CC(=O)N(Cc2ccc(C3CCCCC3)cc2)c2ccc(C(=O)O)c(O)c2)Cc2cccc([N+](=O)[O-])c2)cc1 | 5 µM |
| Cc1ccc(S(=O)(=O)N(CC(=O)N(Cc2ccc(C3CCCCC3)cc2)c2ccc(C(=O)O)c(O)c2)Cc2cccc(Cl)c2)cc1 | 6 µM |
| Cc1ccc(S(=O)(=O)N(CC(=O)N(Cc2ccc(C3CCCCC3)cc2)c2ccc(C(=O)O)c(O)c2)Cc2ccc(F)cc2C(F)(F)F)cc1 | 11 µM |
| COC(=O)c1ccc(CN(CC(=O)N(Cc2ccc(C3CCCCC3)cc2)c2ccc(C(=O)O)c(O)c2)S(=O)(=O)c2ccc(C)cc2)cc1 | 11.6 µM |
| C=CCN(CC(=O)N(Cc1ccc(C2CCCCC2)cc1)c1ccc(C(=O)O)c(O)c1)S(=O)(=O)c1ccc(C)cc1 | > 50 µM |

| SMILES | IC50 |
| --- | --- |
| Cc1ccc(S(=O)(=O)N(CC(=O)N(Cc2ccc(C3CCCCC3)cc2)c2ccc(C(=O)O)c(O)c2)Cc2cccc(C)c2)cc1 | 5.2 µM |
| Cc1ccc(S(=O)(=O)N(CC(=O)N(Cc2ccc(C3CCCCC3)cc2)c2ccc(C(=O)O)c(O)c2)Cc2cc(F)c(F)c(F)c2F)cc1 | 22.2 µM |
| O=C(O)c1ccc(N(Cc2ccc(C3CCCCC3)cc2)C(=O)CN(Cc2ccccc2OC(F)(F)F)S(=O)(=O)c2c(F)c(F)c(F)c(F)c2F)cc1O | 10.2 µM |
| O=C(O)c1ccc(N(Cc2ccc(C3CCCCC3)cc2)C(=O)CN(Cc2ccccc2Cl)S(=O)(=O)c2c(F)c(F)c(F)c(F)c2F)cc1O | 11 µM |
| O=C(O)c1ccc(N(Cc2ccc(C3CCCCC3)cc2)C(=O)CN(Cc2cccc(OC(F)(F)F)c2)S(=O)(=O)c2c(F)c(F)c(F)c(F)c2F)cc1O | 17.8 µM |
| COC(=O)c1ccccc1CN(CC(=O)N(Cc1ccc(C2CCCCC2)cc1)c1ccc(C(=O)O)c(O)c1)S(=O)(=O)c1c(F)c(F)c(F)c(F)c1F | 17.4 µM |
| Cc1ccc(S(=O)(=O)N(CC(N)=O)CC(=O)N(Cc2ccc(C3CCCCC3)cc2)c2ccc(C(=O)O)c(O)c2)cc1 | > 50 µM |
| Cc1ccc(S(=O)(=O)N(CC(=O)N(Cc2ccc(C3CCCCC3)cc2)c2ccc(C(=O)O)c(O)c2)Cc2ccccc2)cc1 | 14.4 µM |
| Cc1ccc(S(=O)(=O)N(CC(=O)N(Cc2ccc(C3CCCCC3)cc2)c2ccc(C(=O)O)c(O)c2)Cc2ccccc2Cl)cc1 | 15.8 µM |
| N#Cc1ccc(CN(CC(=O)N(Cc2ccc(C3CCCCC3)cc2)c2ccc(C(=O)O)c(O)c2)S(=O)(=O)c2c(F)c(F)c(F)c(F)c2F)cc1 | 9.4 µM |
| Cc1ccc(S(=O)(=O)N(CC(=O)N(Cc2ccc(C3CCCCC3)cc2)c2ccc(C(=O)O)c(O)c2)Cc2ccccc2F)cc1 | 10.6 µM |
| Cc1ccc(CN(CC(=O)N(Cc2ccc(C3CCCCC3)cc2)c2ccc(C(=O)O)c(O)c2)S(=O)(=O)c2c(F)c(F)c(F)c(F)c2F)cc1 | 14.4 µM |
| O=C(O)c1ccc(N(Cc2ccc(C3CCCCC3)cc2)C(=O)CN(Cc2cc(F)c(F)c(F)c2F)S(=O)(=O)c2c(F)c(F)c(F)c(F)c2F)cc1O | 12.4 µM |
| Cc1ccc(S(=O)(=O)N(CC(=O)N(Cc2ccc(C3CCCCC3)cc2)c2ccc(C(=O)O)c(O)c2)Cc2ccc(C#N)cc2)cc1 | 8.6 µM |
| Cc1ccc(S(=O)(=O)N(CC(=O)N(Cc2ccc(C3CCCCC3)cc2)c2ccc(C(=O)O)c(O)c2)Cc2ccccc2[N+](=O)[O-])cc1 | 10 µM |
| O=C(O)c1ccc(N(Cc2ccc(C3CCCCC3)cc2)C(=O)CN(Cc2ccc(F)cc2)S(=O)(=O)c2c(F)c(F)c(F)c(F)c2F)cc1O | 17.6 µM |
| CCCN(CC(=O)N(Cc1ccc(C2CCCCC2)cc1)c1ccc(C(=O)O)c(O)c1)S(=O)(=O)c1ccc(C)cc1 | 17.8 µM |
| Cc1ccc(S(=O)(=O)N(CC(=O)N(Cc2ccc(C3CCCCC3)cc2)c2ccc(C(=O)O)c(O)c2)Cc2cccc(N)c2)cc1 | 12.4 µM |
| O=C(O)c1ccc(N(Cc2ccc(C3CCCCC3)cc2)C(=O)CN(Cc2cccc(F)c2)S(=O)(=O)c2c(F)c(F)c(F)c(F)c2F)cc1O | 17.8 µM |
| Cc1cccc(CN(CC(=O)N(Cc2ccc(C3CCCCC3)cc2)c2ccc(C(=O)O)c(O)c2)S(=O)(=O)c2c(F)c(F)c(F)c(F)c2F)c1 | 14.6 µM |
| CCOC(=O)c1ccc(CN(CC(=O)N(Cc2ccc(C3CCCCC3)cc2)c2ccc(C(=O)O)c(O)c2)S(=O)(=O)c2ccc(C)cc2)cc1 | 7.6 µM |

| SMILES | IC50 |
| --- | --- |
| Cc1ccc(S(=O)(=O)N(CC(=O)N(Cc2ccc(C3CCCCC3)cc2)c2ccc(C(=O)O)c(O)c2)Cc2ccncc2)cc1 | 46.6 µM |
| O=C(O)c1ccc(N(Cc2ccc(C3CCCCC3)cc2)C(=O)CN(Cc2ccccc2)S(=O)(=O)c2c(F)c(F)c(F)c(F)c2F)cc1O | 14.4 µM |
| N#Cc1cccc(CN(CC(=O)N(Cc2ccc(C3CCCCC3)cc2)c2ccc(C(=O)O)c(O)c2)S(=O)(=O)c2c(F)c(F)c(F)c(F)c2F)c1 | 19.8 µM |
| Cc1ccc(S(=O)(=O)N(CC(=O)N(Cc2ccc(C3CCCCC3)cc2)c2ccc(C(=O)O)c(O)c2)Cc2ccccc2OC(F)(F)F)cc1 | 7.2 µM |
| O=C(O)c1ccc(N(Cc2ccc(C3CCCCC3)cc2)C(=O)CN(Cc2cccc(Cl)c2)S(=O)(=O)c2c(F)c(F)c(F)c(F)c2F)cc1O | 18.2 µM |
| Cc1ccc(S(=O)(=O)N(CC(=O)N(Cc2ccc(C3CCCCC3)cc2)c2ccc(C(=O)O)c(O)c2)Cc2ccc([N+](=O)[O-])cc2)cc1 | 11 µM |
| Cc1ccc(S(=O)(=O)N(CC(=O)N(Cc2ccc(C3CCCCC3)cc2)c2ccc(C(=O)O)c(O)c2)Cc2c(F)c(F)cc(F)c2F)cc1 | 22.8 µM |
| O=C(O)c1ccc(N(Cc2ccc(C3CCCCC3)cc2)C(=O)CN(Cc2c(F)cc(F)c(F)c2F)S(=O)(=O)c2c(F)c(F)c(F)c(F)c2F)cc1O | 17.6 µM |
| COC(=O)c1cccc(CN(CC(=O)N(Cc2ccc(C3CCCCC3)cc2)c2ccc(C(=O)O)c(O)c2)S(=O)(=O)c2ccc(C)cc2)c1 | 18.4 µM |
| O=C(O)c1ccc(N(Cc2ccc(C3CCCCC3)cc2)C(=O)CN(Cc2ccccc2F)S(=O)(=O)c2c(F)c(F)c(F)c(F)c2F)cc1O | 28 µM |
| Cc1ccc(S(=O)(=O)N(CC(=O)N(Cc2ccc(C3CCCCC3)cc2)c2ccc(C(=O)O)c(O)c2)Cc2cccc(C#N)c2)cc1 | 12.4 µM |
| Cc1ccc(S(=O)(=O)N(CC(=O)N(Cc2ccc(C3CCCCC3)cc2)c2ccc(C(=O)O)c(O)c2)Cc2ccc(SC(F)(F)F)cc2)cc1 | 9.6 µM |
| Cc1ccc(S(=O)(=O)N(CC(=O)N(Cc2ccc(C3CCCCC3)cc2)c2ccc(C(=O)O)c(O)c2)Cc2c(F)cc(F)c(F)c2F)cc1 | 15.4 µM |
| O=C(O)c1ccc(N(Cc2ccc(C3CCCCC3)cc2)C(=O)CN(Cc2ccc(Cl)cc2)S(=O)(=O)c2c(F)c(F)c(F)c(F)c2F)cc1O | 13.8 µM |
| Cc1ccc(S(=O)(=O)N(CC(=O)N(Cc2ccc(C3CCCCC3)cc2)c2ccc(C(=O)O)c(O)c2)Cc2ccc(Cl)cc2)cc1 | 6.2 µM |
| Cc1ccc(S(=O)(=O)N(CC(=O)N(Cc2ccc(C3CCCCC3)cc2)c2ccc(C(=O)O)c(O)c2)Cc2cccc(OC(F)(F)F)c2)cc1 | 8 µM |
| Cc1ccc(CN(CC(=O)N(Cc2ccc(C3CCCCC3)cc2)c2ccc(C(=O)O)c(O)c2)S(=O)(=O)c2ccc(C)cc2)cc1 | > 50 µM |
| Cc1ccc(S(=O)(=O)N(CC(=O)N(Cc2ccc(C3CCCCC3)cc2)c2ccc(C(=O)O)c(O)c2)Cc2ccccn2)cc1 | 45.2 µM |
| Cc1ccc(S(=O)(=O)N(CC(=O)N(Cc2ccc(C3CCCCC3)cc2)c2ccc(C(=O)O)c(O)c2)Cc2ccc(OC(F)(F)F)cc2)cc1 | 11.8 µM |

— ChEMBL document CHEMBL2429859, “Inhibiting aberrant signal transducer and activator of transcription protein activation with tetrapodal, small molecule Src homology 2 domain binders: promising agents against multiple myeloma” (J Med Chem, 2013)
